Measurements taken from ChEMBL document CHEMBL5678818, “Discovery of potent SOS1 inhibitors that block RAS activation via disruption of the RAS-SOS1 interaction” (Proc Natl Acad Sci U S A, 2019).
Where “and” joins values, the source holds several entries; their conditions need not be identical. Equal values may be shown once.

Experiments:
[1] = biological target: Mitogen-activated protein kinase 11 (Homo sapiens) (UniProt Q15759); test: Inhibition of p38-beta (unknown origin) assessed as residual activity at 1000 nM by KINOMEscan analysis relative to control
[2] = biological target: Fibroblast growth factor receptor 4 (Homo sapiens) (UniProt P22455); test: Inhibition of FGFR4 (unknown origin) assessed as residual activity at 1000 nM by KINOMEscan analysis relative to control
[3] = biological target: Ribosomal protein S6 kinase alpha-1 (Homo sapiens) (UniProt Q15418); test: Inhibition of N-terminal RSK1 kinetic domain 1 (unknown origin) assessed as residual activity at 1000 nM by KINOMEscan analysis relative to control
[4] = biological target: T1, Serine/threonine-protein kinase ICK (Homo sapiens) (UniProt Q9UPZ9); test: Inhibition of ICK (unknown origin) assessed as residual activity at 1000 nM by KINOMEscan analysis relative to control
T1 sequence (whole entry): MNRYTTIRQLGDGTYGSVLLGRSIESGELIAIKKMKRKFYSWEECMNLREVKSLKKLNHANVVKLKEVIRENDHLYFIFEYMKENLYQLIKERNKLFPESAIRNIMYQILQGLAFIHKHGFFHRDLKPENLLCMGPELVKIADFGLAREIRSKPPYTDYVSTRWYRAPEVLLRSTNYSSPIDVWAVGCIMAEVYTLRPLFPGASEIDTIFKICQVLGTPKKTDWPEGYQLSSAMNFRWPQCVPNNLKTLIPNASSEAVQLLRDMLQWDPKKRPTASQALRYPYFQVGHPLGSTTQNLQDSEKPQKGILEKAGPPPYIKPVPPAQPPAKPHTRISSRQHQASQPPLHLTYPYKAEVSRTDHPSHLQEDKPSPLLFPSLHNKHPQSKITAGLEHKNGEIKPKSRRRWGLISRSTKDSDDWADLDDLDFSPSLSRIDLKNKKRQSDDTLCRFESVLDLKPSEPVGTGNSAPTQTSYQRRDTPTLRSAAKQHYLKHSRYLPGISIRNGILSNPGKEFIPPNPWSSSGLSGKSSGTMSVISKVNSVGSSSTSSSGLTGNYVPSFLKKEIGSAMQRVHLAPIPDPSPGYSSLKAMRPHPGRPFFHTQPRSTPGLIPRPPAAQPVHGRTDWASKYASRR

[5] = biological target: Insulin receptor-related protein (Homo sapiens) (UniProt P14616); test: Inhibition of INSRR (unknown origin) assessed as residual activity at 1000 nM by KINOMEscan analysis relative to control
[6] = biological target: T2, Son of sevenless homolog 1 (Homo sapiens) (UniProt Q07889); test: Binding affinity to N-terminal His10-tagged wild-type recombinant human SOS1 catalytic domain (564 to 1049 residues) expressed in Escherichia coli assessed as change in enthalpy by ITC analysis
T2 sequence (whole entry): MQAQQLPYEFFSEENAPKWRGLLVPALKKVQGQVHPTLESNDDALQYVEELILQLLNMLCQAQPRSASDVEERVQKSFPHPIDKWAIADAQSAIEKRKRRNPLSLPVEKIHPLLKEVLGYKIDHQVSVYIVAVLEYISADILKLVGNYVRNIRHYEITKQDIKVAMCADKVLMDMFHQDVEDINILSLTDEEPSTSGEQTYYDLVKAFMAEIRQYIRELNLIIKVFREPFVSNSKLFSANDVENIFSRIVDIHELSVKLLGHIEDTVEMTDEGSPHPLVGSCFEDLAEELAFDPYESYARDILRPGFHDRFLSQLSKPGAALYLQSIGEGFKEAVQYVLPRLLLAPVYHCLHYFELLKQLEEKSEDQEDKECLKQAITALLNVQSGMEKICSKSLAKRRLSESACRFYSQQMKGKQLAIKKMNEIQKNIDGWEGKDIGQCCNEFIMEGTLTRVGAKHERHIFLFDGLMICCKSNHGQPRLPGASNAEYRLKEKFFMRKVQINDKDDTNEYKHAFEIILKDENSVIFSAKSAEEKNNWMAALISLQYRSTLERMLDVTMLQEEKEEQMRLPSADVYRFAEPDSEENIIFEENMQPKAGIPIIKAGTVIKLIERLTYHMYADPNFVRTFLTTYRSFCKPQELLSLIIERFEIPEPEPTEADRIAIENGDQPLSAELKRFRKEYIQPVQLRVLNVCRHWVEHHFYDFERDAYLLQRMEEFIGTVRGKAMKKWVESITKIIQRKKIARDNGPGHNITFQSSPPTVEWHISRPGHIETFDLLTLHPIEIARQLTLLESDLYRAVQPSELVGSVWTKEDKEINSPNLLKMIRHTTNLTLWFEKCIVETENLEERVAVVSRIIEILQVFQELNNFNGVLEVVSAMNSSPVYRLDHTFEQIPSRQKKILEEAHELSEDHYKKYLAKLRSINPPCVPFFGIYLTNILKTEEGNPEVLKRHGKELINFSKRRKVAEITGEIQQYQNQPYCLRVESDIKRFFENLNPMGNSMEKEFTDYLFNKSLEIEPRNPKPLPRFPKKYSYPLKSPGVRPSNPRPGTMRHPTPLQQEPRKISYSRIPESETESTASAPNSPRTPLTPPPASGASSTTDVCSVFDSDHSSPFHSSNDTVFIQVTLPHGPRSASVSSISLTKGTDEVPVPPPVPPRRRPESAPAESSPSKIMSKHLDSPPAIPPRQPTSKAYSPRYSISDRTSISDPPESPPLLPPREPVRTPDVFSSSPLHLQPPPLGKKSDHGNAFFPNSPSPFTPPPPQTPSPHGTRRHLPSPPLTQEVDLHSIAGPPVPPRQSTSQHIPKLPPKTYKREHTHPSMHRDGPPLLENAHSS
In short: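 SOS1cat was titrated into a solution of the test ligand. Integrated injection enthalpies were plotted against the protein-to-compound molar ratio and fitted to derive the thermodynamic binding parameters.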

Sequence of Mitogen-activated protein kinase 11 (Homo sapiens) (Q15759 whole entry): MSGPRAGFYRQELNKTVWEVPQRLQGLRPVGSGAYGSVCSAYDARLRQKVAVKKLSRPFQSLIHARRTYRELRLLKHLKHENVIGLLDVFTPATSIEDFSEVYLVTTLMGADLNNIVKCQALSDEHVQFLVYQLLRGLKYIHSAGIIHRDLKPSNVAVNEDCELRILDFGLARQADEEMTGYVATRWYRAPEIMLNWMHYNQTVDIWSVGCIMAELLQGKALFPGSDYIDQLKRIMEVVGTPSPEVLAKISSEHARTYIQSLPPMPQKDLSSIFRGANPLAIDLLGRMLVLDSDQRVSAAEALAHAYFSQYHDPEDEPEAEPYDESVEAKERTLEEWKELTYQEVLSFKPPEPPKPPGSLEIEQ
Sequence of Ribosomal protein S6 kinase alpha-1 (Homo sapiens) (Q15418 whole entry, the tested form may be a part): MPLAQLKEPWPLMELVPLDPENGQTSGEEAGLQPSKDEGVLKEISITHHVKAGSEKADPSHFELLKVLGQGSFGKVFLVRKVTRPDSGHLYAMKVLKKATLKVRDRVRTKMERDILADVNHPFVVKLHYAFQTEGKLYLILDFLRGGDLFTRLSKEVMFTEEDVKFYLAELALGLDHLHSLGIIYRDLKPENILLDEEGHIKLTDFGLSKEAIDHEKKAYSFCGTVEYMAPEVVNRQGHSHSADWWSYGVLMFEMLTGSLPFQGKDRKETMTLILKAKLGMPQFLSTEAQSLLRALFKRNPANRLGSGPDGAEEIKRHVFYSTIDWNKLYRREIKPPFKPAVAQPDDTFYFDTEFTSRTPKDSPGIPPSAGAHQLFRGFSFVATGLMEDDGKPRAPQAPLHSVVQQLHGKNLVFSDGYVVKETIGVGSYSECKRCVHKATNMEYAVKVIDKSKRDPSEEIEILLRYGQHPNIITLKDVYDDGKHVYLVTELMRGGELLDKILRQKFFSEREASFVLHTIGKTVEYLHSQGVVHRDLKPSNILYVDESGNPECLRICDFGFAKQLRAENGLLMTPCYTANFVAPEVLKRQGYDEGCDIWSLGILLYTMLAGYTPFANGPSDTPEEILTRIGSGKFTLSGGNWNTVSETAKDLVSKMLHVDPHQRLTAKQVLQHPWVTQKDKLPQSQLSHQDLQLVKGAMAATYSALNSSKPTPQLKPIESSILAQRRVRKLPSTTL
Sequence of Fibroblast growth factor receptor 4 (Homo sapiens) (P22455 22-802 limits assumed): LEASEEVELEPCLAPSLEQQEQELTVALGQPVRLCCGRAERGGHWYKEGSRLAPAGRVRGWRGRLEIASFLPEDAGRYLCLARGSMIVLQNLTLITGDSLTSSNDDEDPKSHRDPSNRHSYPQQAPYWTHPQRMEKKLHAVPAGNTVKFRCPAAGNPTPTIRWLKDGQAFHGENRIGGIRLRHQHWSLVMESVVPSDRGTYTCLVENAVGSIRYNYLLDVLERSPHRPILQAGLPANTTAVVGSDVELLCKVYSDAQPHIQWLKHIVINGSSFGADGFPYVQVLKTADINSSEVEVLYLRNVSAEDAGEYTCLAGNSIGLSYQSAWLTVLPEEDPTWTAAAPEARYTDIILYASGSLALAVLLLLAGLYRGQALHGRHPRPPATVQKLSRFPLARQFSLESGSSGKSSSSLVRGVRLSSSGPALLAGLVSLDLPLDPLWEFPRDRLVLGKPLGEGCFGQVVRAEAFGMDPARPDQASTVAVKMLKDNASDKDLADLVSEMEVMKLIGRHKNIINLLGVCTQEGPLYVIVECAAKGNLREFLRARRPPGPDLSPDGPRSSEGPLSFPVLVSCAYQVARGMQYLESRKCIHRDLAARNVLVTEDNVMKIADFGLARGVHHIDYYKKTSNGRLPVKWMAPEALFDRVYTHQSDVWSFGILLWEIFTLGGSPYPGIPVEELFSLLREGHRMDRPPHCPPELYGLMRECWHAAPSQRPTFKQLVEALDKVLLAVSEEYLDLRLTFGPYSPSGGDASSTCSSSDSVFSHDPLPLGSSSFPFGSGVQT
Sequence of Insulin receptor-related protein (Homo sapiens) (P14616 27-742 limits assumed): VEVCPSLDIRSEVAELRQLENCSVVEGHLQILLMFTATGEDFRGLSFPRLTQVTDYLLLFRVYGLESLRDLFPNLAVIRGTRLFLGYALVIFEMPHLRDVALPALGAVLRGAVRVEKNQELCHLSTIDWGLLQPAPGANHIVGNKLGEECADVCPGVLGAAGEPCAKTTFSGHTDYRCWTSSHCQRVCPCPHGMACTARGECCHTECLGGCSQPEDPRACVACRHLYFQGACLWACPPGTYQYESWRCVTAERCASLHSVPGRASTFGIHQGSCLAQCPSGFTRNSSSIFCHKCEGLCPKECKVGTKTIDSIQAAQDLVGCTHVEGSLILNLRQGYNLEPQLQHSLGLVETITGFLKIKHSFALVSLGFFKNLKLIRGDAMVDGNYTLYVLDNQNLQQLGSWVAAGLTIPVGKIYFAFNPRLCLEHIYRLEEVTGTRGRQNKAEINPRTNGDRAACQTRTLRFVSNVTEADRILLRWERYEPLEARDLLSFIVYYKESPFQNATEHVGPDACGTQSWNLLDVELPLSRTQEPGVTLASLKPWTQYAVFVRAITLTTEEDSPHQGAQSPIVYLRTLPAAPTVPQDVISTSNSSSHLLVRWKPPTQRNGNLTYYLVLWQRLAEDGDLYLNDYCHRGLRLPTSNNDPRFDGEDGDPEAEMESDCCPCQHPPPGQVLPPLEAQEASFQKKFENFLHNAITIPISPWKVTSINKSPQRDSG
Sequence of Insulin receptor-related protein (Homo sapiens) (P14616 747-1297 limits assumed): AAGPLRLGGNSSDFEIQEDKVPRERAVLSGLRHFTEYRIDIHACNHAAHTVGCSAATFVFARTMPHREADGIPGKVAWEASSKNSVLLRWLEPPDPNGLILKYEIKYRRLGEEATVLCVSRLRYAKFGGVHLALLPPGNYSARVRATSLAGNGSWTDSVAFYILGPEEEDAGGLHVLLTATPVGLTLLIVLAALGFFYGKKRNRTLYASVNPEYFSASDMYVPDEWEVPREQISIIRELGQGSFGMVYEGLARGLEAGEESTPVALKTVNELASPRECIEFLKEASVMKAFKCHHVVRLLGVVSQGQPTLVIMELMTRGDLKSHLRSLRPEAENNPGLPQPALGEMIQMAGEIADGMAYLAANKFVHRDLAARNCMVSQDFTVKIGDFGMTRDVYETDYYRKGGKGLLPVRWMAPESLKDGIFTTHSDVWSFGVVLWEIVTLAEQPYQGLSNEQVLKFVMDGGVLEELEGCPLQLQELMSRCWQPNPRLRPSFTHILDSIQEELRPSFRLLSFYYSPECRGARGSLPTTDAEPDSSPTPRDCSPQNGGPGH

| SMILES | Activity [1] | Activity [2] | Activity [3] | Activity [4] | Activity [5] | deltaH [6] |
| --- | --- | --- | --- | --- | --- | --- |
| COc1cc2nc(C)nc(N[C@H](C)c3cccc(-c4cn[nH]c4)c3)c2cc1OC | 97% | 97% | 95% | 78% | 97% | – |
| CNCc1ccccc1-c1csc([C@@H](C)Nc2nc(C)nc3cc(OC)c(OC)cc23)c1 [BAY-293] | – | – | – | – | – | -16.1 kcal/mol and -17.9 kcal/mol |
| COc1cc2ncnc(N[C@H](C)c3cccc4ccccc34)c2cc1OC | 96% | 98% | 76% | 94% | 93% | -14.1 kcal/mol |
